# Shown is part of a subset that was picked to be rich in hits.
# CHOP inh: blocks CHOP induction under ER stress; 220,000 tested, 3.8% active; CHO-K1 CHOP-promoter luciferase, tunicamycin-induced, 15-18 h; AID 2732; inhibition, % at 10 µM;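 active = compounds that reduced the stress-induced luciferase reporter signal by more than about 70% of percent inhibition, limit read from the data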;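 also: 0% = tunicamycin plus vehicle and 100% = wells without tunicamycin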
# T cruzi repl: blocks replication of Trypanosoma cruzi; T. cruzi beta-gal in NIH3T3, luminescence, 90 h; inhibition, % (test concentration not listed); 300,000 tested, 1.4% active; AID 1885;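 active = mean inhibition across valid replicates above about 55%, limit read from the data; inconclusive = mean below that limit but half or more replicates reach it; inactive = mean below it, under half of replicates reach it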;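 also: signal also drops with host cell toxicity which is not excluded here; 0% = plate median of DMSO wells and 100% = zero luminescence signal; higher percent means less beta-gal luminescence so fewer parasites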
#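 Assay system: NIH/3T3 fibroblasts plus reporter T. cruzi. Amount: NIH/3T3 cells, 5,000 per well. Buffer or medium: DMEM, 2% fetal bovine serum. Doses: compound pinned at 50 nL/well, DMSO. Schedule: ≥90 h infection period, 3 h prior cell attachment. Signal: luminescent β-galactosidase signal after 60 min lysis. Read-out: parasite load inhibition, %.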
# UPR XBP1 act: adaptive UPR (XBP1) activation | 330,000 tested, 0.33% active | activation, % at 20 µM | CHO-XBP1 luciferase reporter, IRE1-XBP1 UPR activation, luminescence; percent of tunicamycin response, DMSO as zero;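 active = versus positive control, 20 µM dose yields 30% or more activation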;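 also: 100% = tunicamycin at 10 µg/mL and 0% = DMSO only wells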
#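 Material – CHO cell line with stable XBP1 luciferase reporter · Buffer or medium – F12 plus 10% FBS · Compound – single point, 20 µM final compound, 1% DMSO · Schedule – 16-18 h cell attachment at 37 °C, then 6 h compound exposure · Signal – Steady-Glo luminescence read · Benchmarks – high control tunicamycin 10 µg/mL final, low control DMSO vehicle only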
# L major viab: Leishmania major promastigote growth inhibition; Leishmania major promastigotes, resazurin fluorescence viability; inhibition, % at 10 µM; 200,000 tested, 9% active; AID 1063; in the data active = inhibition above about 50%;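 also: promastigotes grown with compound for 44 hours at 28 °C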
# Dynein cargo inh: dynein cargo transport inhibition; 220,000 tested, 0.47% active; 3617.4 mouse cells, GR-EGFP nuclear translocation imaging; test concentration mostly 20 µM; stimulated with dexamethasone, 1 µM; stronger effect = lower value; z-score, hits read low; AID 1381;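 active = plate z-score of nuclear minus cytoplasmic receptor signal below a set negative limit, without overly bright fluorescence or cell loss, cut at about -3.5 in these data, passing the limit was not always enough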;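 also: z-score of nuclear minus cytoplasmic ring GR-EGFP intensity difference per well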
#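 Also added: dexamethasone, 1.0 µM final. Medium: tet-free, stripped-serum medium. Detection: fixed, Hoechst-stained cells imaged at 10x for EGFP. Read-out: nuclear-to-cytoplasmic GR-EGFP distribution per well. Times: induction 48 h, compound 1 h, agonist 30 min.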
# CHOP UPR activ: apoptotic UPR (CHOP) activation; CHO-CHOP luciferase reporter, luminescence; percent of tunicamycin response over DMSO baseline; activation, % at 10 µM; 330,000 tested, 0.34% active; AID 449763;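 active = at 10 µM dose, activation of 40% or more, normalized to positive control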;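 also: 100% = tunicamycin at 10 µg/mL and 0% = DMSO alone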
#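 measured by = luciferase luminescence | assay system = CHO-CHOP cells, stable luciferase reporter of PERK-eIF2a-CHOP signalling | amount = 500 reporter cells seeded per well | timing = 6 h compound exposure at 37 °C after overnight seeding | controls = positive tunicamycin 10 µg/mL, negative DMSO alone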
# * hit, by the source's call; ? = inconclusive; . = no result shown.
SMILES,CHOP inh,T cruzi repl,UPR XBP1 act,L major viab,Dynein cargo inh,CHOP UPR activ
O=C(c1ccc2c(c1)OCO2)N1CCN(c2ccc(C(F)(F)F)cn2)CC1,22.2,-6.7,-2.6,76.3*,0.662,6.4
O=[N+]([O-])c1ccc(NC(=S)NCC(c2cccnc2)N2CCOCC2)cc1 (configuration not stated),16.2,11.3,-0.8,18.5,-0.777,-2.8
Brc1ccc(Oc2nsnc2N2CCOCC2)cc1,83.7*,1.9,-2.1,-1.6,-0.284,0.9
COc1ccc(NC(=O)CCC(=O)c2ccc(-c3ccccc3)cc2)cc1,-5.7,4.3,3.0,0.7,-0.273,-0.3
COc1ccccc1-c1cc2nc(C)c(CCC(=O)NCc3ccc(F)cc3)c(C)n2n1,30.7,61.3*,-2.4,.,2.23,2.6
CN(c1ccccc1)S(=O)(=O)c1ccc(NC(=O)c2ccc(-c3ccccc3)cc2)cc1,69.6,46.7,-0.8,97.0*,0.161,8.9
COc1cc(C(=O)NCc2ccc3c(c2)OCO3)c([N+](=O)[O-])cc1OC,.,-0.8,0.6,.,.,3.1
CCCCC1(Cc2cccc([N+](=O)[O-])c2)C(=O)N(c2ccccc2)N(c2ccccc2)C1=O,45.1,39.0,0.6,57.5*,-1.18,9.0
COc1ccc(C(=O)N/C(=C\c2cn(C)c3ccccc23)C(=O)NCCCn2ccnc2)cc1,.,3.0,-2.6,.,.,-1.3
CC(Oc1ccc(Br)cc1)C(=O)NCC(c1cccs1)N1CCOCC1 (configuration not stated),.,4.0,-2.0,.,.,1.2
Cc1cc(C(=O)CCl)c(C)n1-c1c(C)n(C)n(-c2ccccc2)c1=O,-152.3,-41.5,6.0,66.6*,-3.04,27.9
Cc1ccc(S(=O)(=O)c2cc3ccccc3oc2=Nc2ccc3c(c2)OCCO3)cc1,19.3,7.7,-1.9,97.8*,0.54,0.0
Cc1ccc(S(=O)(=O)N2CCCC2CNC(=O)C(=O)Nc2ccc(F)cc2)cc1 (configuration not stated),.,-1.0,1.6,.,.,-0.3
c1ccc(-c2nnc(-c3c[nH]c4ccccc34)nc2-c2ccccc2)cc1,-15.4,31.0,9.8,38.4,0.817,4.3
CCOC(=O)c1ccc(CNCc2ccccc2)cc1,26.6,9.5,-0.1,99.7*,0.164,4.6
O=C(CSc1cccc2cccc(Cl)c12)OCC(=O)N1CCN(C(=O)c2ccco2)CC1,1.9,-11.7,1.3,52.7*,0.809,-0.4
C=CCc1cc(/C=N/NC(=O)CSc2nnc(CCCc3ccc(OC)cc3)o2)cc(OC)c1O,77.8*,5.2,-4.6,-0.2,-0.279,-2.6
O=C(c1ccccc1-n1cccn1)N1CCc2c([nH]c3ccccc23)C1c1ccccn1 (configuration not stated),-25.1,-18.4,-2.8,6.4,-0.556,4.8
O=C(Cn1cc(C(F)(F)F)cc(Cl)c1=O)NCc1ccc(F)cc1,.,-7.5,4.3,.,.,7.5
O=C(COC(=O)Cc1c(F)cccc1Cl)Nc1nnc(-c2ccccc2)o1,.,0.0,-1.1,.,.,0.6
COc1ccc(C)cc1NC(=O)c1ccc([N+](=O)[O-])cc1[N+](=O)[O-],15.0,71.1*,0.9,52.5*,-0.522,-1.4
Cc1ccc(S(=O)(=O)N(c2cccc(C(F)(F)F)c2)C2C=CS(=O)(=O)C2)cc1 (configuration not stated),-12.5,0.5,3.0,28.7,-0.12,0.6
COc1ccc(Cl)cc1NC(=O)CN1CCN(Cc2ccccc2)CC1,.,15.3,2.2,.,.,0.8
S=C(NCCCN1CCOCC1)Nc1ccc(Cl)cc1,14.5,-10.4,-4.0,98.7*,-0.176,-0.8
CCCCNC(=O)CSc1nc2cc3c(cc2c(=O)n1CCC(=O)NCCc1ccc(OC)c(OC)c1)OCO3,18.6,46.9,-1.6,51.9*,0.725,2.1
SMILES,CHOP inh,T cruzi repl,UPR XBP1 act,L major viab,Dynein cargo inh,CHOP UPR activ
CCCCSC(=S)NC1CCS(=O)(=O)C1 (configuration not stated),11.0,4.3,-5.1,95.2*,-1.03,-1.9
CC(=O)N1CCN(c2ccccc2NC(=O)COc2cc(C)ccc2C(C)C)CC1,21.8,.,-2.3,30.3,0.917,1.0
CC(C)c1ccc(S(=O)(=O)/N=C2/C=CC(=O)c3ccccc32)cc1,15.6,.,12.8,74.1*,-0.706,10.1
CCN(C(=O)COC(=O)c1cc(-c2ccc3cc(OC)ccc3c2)nc2ccccc12)C1CCS(=O)(=O)C1 (configuration not stated),17.4,15.3,1.2,97.6*,1.44,4.6
CCCn1nc(C(=O)Nc2nc3ccccc3[nH]2)c2ccccc2c1=O,-31.9,3.5,7.2,93.2*,0.181,3.2
CN(C)c1ccnc(NCc2ccccc2)c1C#N,-12.7,-8.1,-0.6,0.6,0.337,0.7
COc1ccc(/C=N/NC(=O)c2cccnc2)c(C(=O)O)c1OC,-10.6,3.8,-1.9,.,0.707,-0.2
CC(C)NC(=O)C1CCN(C2CCN(C(=O)C3=CCCC3)CC2)CC1,1.7,-5.1,-1.0,-2.2,0.128,0.0
O=C1NCCCC2c3cc(O)c4ccccc4c3OC12N1CCCCC1 (configuration not stated),-13.3,.,-2.6,100.1*,-1.6,3.8
CC(C)C1CC(CCN2CCCCC2)(c2ccccc2)CCO1 (configuration not stated),1.3,-0.8,-3.1,0.1,1.24,0.1
CCN1CCCn2c1nc1c2c(=O)n(C)c(=O)n1C,-12.6,2.8,-0.7,58.7*,0.95,1.0
Cc1cccn2c(=O)c3cc(C(=O)NC4CCCC4)c(=N)n(Cc4ccc(F)cc4)c3nc12,.,36.2,0.2,.,.,0.8
O=C(C1CCN(C2CCN(CC3CC=CCC3)CC2)CC1)N1CCOCC1 (configuration not stated),-18.5,7.5,-2.2,76.2*,0.452,-1.9
CC1=Nn2c(nnc2-c2n[nH]c3c2CCC3)SC1,10.7,3.1,-0.6,4.6,0.649,-2.4
COc1ccc2c3c(c(=O)oc2c1OCC(=O)O)CCCC3,6.6,0.0,-0.7,61.1*,0.91,2.0
Cc1ccc(C(C)C)c(OCc2ccc(C(=O)N/N=C/c3cccc(O)c3O)cc2)c1,106.6*,57.7*,.,100.1*,-0.274,.
O=C(CSc1ncc(-c2ccccc2)n1C1CCCC1)N1CCc2ccccc21,74.6*,63.5*,1.2,50.5*,1.06,1.3
CCOC(=O)c1c(N)sc(C(O)(C(F)(F)F)C(F)(F)F)c1-c1ccc(F)cc1,78.0*,0.2,2.1,-2.4,2.46,-3.1
Cc1cc(C(=O)COC(=O)c2ccc(CO)cc2)c(C)n1CC1COc2ccccc2O1 (configuration not stated),27.4,8.4,3.2,54.5*,-0.233,0.2
O=C(NC(=S)NCCCN1CCOCC1)c1cccc2ccccc12,8.1,-3.7,1.4,78.4*,0.646,-0.4
Cc1cc(=O)[nH]c(SCC(=O)N2C(C)CCCC2C)n1 (configuration not stated),.,1.5,-4.4,.,.,-1.9

# From PubChem BioAssay
